Laboratory results as given in ChEMBL document CHEMBL1133686, “6-Aminoquinolones as new potential anti-HIV agents” (J Med Chem, 2000).
“And” between values parts separate entries of the source, which are not always exact repeats. Equal values may be shown once.

Tests used:
C8166 = experiment: Selectivity index in HIV-1 infected C8166 (human CD4) cells.; assay type: functional
In short: (§1)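 Selectivity index in C8166 cells, computed as the ratio of TC50 (concentration reducing cell growth by 50%) to EC50 (concentration reducing supernatant reverse transcriptase activity by 50% in HIV-1 IIIB-infected cultures).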

[1] = tested on: Human immunodeficiency virus 1; experiment: In vitro antiviral activity against HIV-1 IIIB in C8166 (human CD4) cells.; assay type: functional, organism-based; conditions: Human immunodeficiency virus 1, C8166
In short: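 HIV-1 IIIB infection of C8166 cells, compounds from DMSO stocks of 25 mM or higher. EC50 is the drug concentration (μM) reducing reverse transcriptase activity of culture supernatants by 50%. Syncytium formation, gp120 ELISA and cytopathic-effect reduction were also scored. Values are the mean of at least three experiments run in triplicate.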

C8166 (human) = experiment: In vitro toxicity to C8166 (human CD4) cells.
[2] = Selectivity index expressed as ratio of TC50 (HIV-1) to EC50 (HIV-1) in C8166 cells; assay type: functional; in short: as §1
Herpes simplex virus 1 = experiment: Antiviral activity determined against herpes simplex virus type 1 (HSV-1) in vero cells; conditions: Herpes simplex virus 1, Vero
[3] = Toxicity which reduces cell growth by 50% against herpes simplex virus type 1 (HSV-1) in vero cells

Structure (SMILES) | SI (C8166) | EC50 [1] | TC50 (C8166 (human)) | SI [2] | EC50 (Herpes simplex virus 1) | TC50 [3]
CC(C)(C)n1cc(C(=O)O)c(=O)c2cc(N)c(N3CCN(c4ncccn4)CC3)cc21 | 4 | 9.48 µM | 42.6 µM |  |  | 
CNc1cc2c(=O)c(C(=O)O)cn(C)c2cc1N1CCN(c2ccccn2)CC1 | 5 | 3.5 µM | 19.5 µM |  |  | 
Cn1cc(C(=O)O)c(=O)c2cc(N)c(N3CCN(c4ccccn4)CC3)cc21 | 70 | 0.1 µM | 7 µM | 70 | 30 µM | 270 µM
Cc1c(N2CCN(c3ccccn3)CC2)c(N)cc2c(=O)c(C(=O)O)cn(C)c12 | 6 | 7.5 µM | 46.2 µM |  |  | 
Nc1cc2c(=O)c(C(=O)O)cn(N3CCN(c4ccccn4)CC3)c2cc1Cl | >2 | 500 µM | >1000 µM |  |  | 
Nc1cc2c(=O)c(C(=O)O)cn(C3CC3)c2cc1N1CCN(c2ccccn2)CC1 |  | 0.7 µM | 9 µM |  | 38 µM | 95 µM
COc1ccc(N2CCN(c3cc4c(cc3N)c(=O)c(C(=O)O)cn4C(C)(C)C)CC2)cc1 | 1.4 | 9.5 µM | 13.8 µM |  |  | 
Cc1c(N2CCC(C)CC2)c(N)cc2c(=O)c(C(=O)O)cn(C3CC3)c12 | 4 | 20 µM | 80 µM |  |  | 
CC(C)(C)n1cc(C(=O)O)c(=O)c2cc(N)c(N3CCN(c4ccc(F)cc4)CC3)cc21 | 1.2 | 8.44 µM | 10.7 µM |  |  | 
COc1ccccc1N1CCN(c2cc3c(cc2N)c(=O)c(C(=O)O)cn3C(C)(C)C)CC1 | 6 and 9 | 3.2 µM | 20 µM |  | 33 µM | 300 µM
O=C(O)c1cn(C2CC2)c2cc(N3CCNCC3)c(F)cc2c1=O [CIPROFLOXACIN] | 1.6 | 100 µM | 160 µM |  |  | 
Cn1cc(C(=O)O)c(=O)c2cc(F)c(N3CCN(c4ccccn4)CC3)cc21 | 5 | 1.3 µM | 7 µM |  |  | 
CCOC(=O)c1cn(C)c2cc(N3CCN(c4ccccn4)CC3)c(N)cc2c1=O | 1.5 | 37 µM | 57 µM |  | > 300 µM | >300 µM
CC(C)(C)n1cc(C(=O)O)c(=O)c2cc(N)c(N3CCc4ccccc4C3)cc21 | 2 | 40 µM | 80 µM |  |  | 
CC(C)(C)n1cc(C(=O)O)c(=O)c2cc(F)c(N3CCN(c4ccccn4)CC3)cc21 | 5 | 7.5 µM | 40 µM |  |  | 
O=C(O)c1cn(C2CC2)c2cc(N3CCN(c4ccccn4)CC3)c(F)cc2c1=O | 13 | 5 µM | 65 µM |  |  | 
CN1CCN(c2c(F)cc3c(=O)c(C(=O)O)cn4c3c2SCC4)CC1 [RUFLOXACIN] | 2 | 200 µM | 400 µM |  |  | 
Cc1cn([C@H]2C[C@H](N=[N+]=[N-])[C@@H](CO)O2)c(=O)[nH]c1=O [ZIDOVUDINE] | 25000 | 0.02 µM | 500 µM |  |  | 
CCOC(=O)c1cn(C(C)(C)C)c2cc(N3CCN(c4ccccn4)CC3)c(N)cc2c1=O | 1.5 | 51.2 µM | 77.9 µM |  | > 300 µM | >300 µM
CC(C)(C)n1cc(C(=O)O)c(=O)c2cc(N)c(N3CCN(c4ccccn4)CC3)cc21 | 4 | 2 µM | 8.1 µM |  | 82 µM | 290 µM
Cc1c(N2CCc3ccccc3C2)c(N)cc2c(=O)c(C(=O)O)cn(C3CC3)c12 | 5 | 80 µM | 400 µM |  |  | 
